16 compounds from ChEMBL document CHEMBL1136105, “1,7- and 2,7-naphthyridine derivatives as potent and highly specific PDE5 inhibitors” (Bioorg Med Chem Lett, 2003) can be followed below.

In one experiment the target is Phosphodiesterase 1 (Homo sapiens, UniProt P54750+Q01064+Q14123). The experiment is described as follows: Inhibitory activity against phosphodiesterase-1 (PDE1) isolated from canine lung. The conditions noted are these: target entry is the homologue from another species. Format: protein assay, Canis lupus familiaris. In outline:
(§1)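 Enzyme IC50 taken from a logarithmic concentration–inhibition curve of at least four points; each value is the mean of at least two duplicate experiments.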

The target in the next experiment is Phosphodiesterase 6. The experiment is described as follows: Inhibitory activity against Phosphodiesterase 6 isolated from bovine retina. It counts as protein assay.
Experiment [1] deals with cGMP-specific 3',5'-cyclic phosphodiesterase (Canis lupus familiaris, UniProt O77746). The experiment is described as follows: Inhibitory activity against phosphodiesterase 5 (PDE5) isolated from canine lung. In outline: as §1
The next experiment deals with Phosphodiesterase 4 (Homo sapiens, UniProt P27815+Q08499+Q07343+Q08493). The experiment is described as follows: Inhibitory activity against phosphodiesterase 4 (PDE4) isolated from canine lung. It counts as protein assay, Canis lupus familiaris. The conditions noted are these: target entry is the homologue from another species. In outline:
as §1

In another experiment the target is Phosphodiesterase 3 (Homo sapiens, UniProt Q14432+Q13370). As to the kind of experiment: Inhibitory activity against phosphodiesterase-3 (PDE3) isolated from canine heart. Format: protein assay, Canis lupus familiaris. The conditions noted are these: target entry is the homologue from another species. In outline: as §1
Experiment [2] addresses T1, cGMP-dependent 3',5'-cyclic phosphodiesterase (Bos taurus, UniProt P14099).
T1 sequence (P14099 whole entry): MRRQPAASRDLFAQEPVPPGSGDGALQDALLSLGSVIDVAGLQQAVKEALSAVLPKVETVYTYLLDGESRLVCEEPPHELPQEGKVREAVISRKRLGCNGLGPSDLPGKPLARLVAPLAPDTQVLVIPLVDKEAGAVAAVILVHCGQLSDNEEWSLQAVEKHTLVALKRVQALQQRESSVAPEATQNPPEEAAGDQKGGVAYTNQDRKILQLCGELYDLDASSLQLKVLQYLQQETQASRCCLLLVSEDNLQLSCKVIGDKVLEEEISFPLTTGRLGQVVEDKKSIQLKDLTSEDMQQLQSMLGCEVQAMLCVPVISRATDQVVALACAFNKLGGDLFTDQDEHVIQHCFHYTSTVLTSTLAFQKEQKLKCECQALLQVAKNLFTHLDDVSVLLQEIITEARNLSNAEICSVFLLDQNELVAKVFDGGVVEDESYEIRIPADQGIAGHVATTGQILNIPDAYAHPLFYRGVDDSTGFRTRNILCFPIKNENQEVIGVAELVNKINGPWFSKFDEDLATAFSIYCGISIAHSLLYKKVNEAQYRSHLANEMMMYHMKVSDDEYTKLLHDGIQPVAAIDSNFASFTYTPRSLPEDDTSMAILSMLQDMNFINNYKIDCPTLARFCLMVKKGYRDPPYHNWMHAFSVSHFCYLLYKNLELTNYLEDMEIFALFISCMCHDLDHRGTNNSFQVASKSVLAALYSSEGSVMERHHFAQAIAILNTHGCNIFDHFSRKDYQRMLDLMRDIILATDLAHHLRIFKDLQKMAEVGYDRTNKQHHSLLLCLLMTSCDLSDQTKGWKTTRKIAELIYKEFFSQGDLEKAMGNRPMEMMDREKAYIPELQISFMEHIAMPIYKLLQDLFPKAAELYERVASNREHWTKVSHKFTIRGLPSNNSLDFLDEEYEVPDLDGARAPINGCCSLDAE
The experiment is described as follows: Inhibitory activity against phosphodiesterase-2 (PDE2) isolated from bovine adrenal gland. It counts as tissue-based. The method, boiled down:
as §1

The species entered for another experiment is Oryctolagus cuniculus. The experiment is described as follows: Relaxant effect on rabbit corpus cavernosum. Format: functional.

Structures are written as SMILES.

Take `COC(=O)c1c(-c2cc(OC)c(OC)c(OC)c2)c2ccc(OCc3ccccn3)nc2c(=O)n1Cc1cccnc1.Cl`: the results for the IC50 (against Phosphodiesterase 1; against Phosphodiesterase 6; in experiment [1]) were 12000 nM, 38 nM and 2.3 nM, respectively.
On to `COC(=O)c1c(-c2cc(OC)c(OC)c(OC)c2)c2ccc(OCc3ncccn3)nc2c(=O)n1Cc1ccnc(C)c1.Cl`, for which the concentration for half-maximal inhibition (IC50) is above 100000 nM against Phosphodiesterase 1; 42 nM against Phosphodiesterase 6; 1.9 nM in experiment [1]; 19000 nM on Phosphodiesterase 4; above 100000 nM against Phosphodiesterase 3; 25000 nM in experiment [2]. Further, the 30% effect level in the experiment filed under Oryctolagus cuniculus (EC30) was put at 37 nM.
Turning to `COC(=O)c1c(-c2cc(OC)c(OC)c(OC)c2)c2ccnc(OCc3ncccn3)c2c(=O)n1Cc1ccnc(C)c1.Cl`, the IC50 against Phosphodiesterase 1 is above 100000 nM; on Phosphodiesterase 6 it was 56 nM; in experiment [1], 0.23 nM; on Phosphodiesterase 4, 67000 nM; against Phosphodiesterase 3, above 100000 nM; in experiment [2], above 100000 nM. The compound further gave an EC30 in the experiment filed under Oryctolagus cuniculus of 5 nM.
On to `COC(=O)c1c(-c2cc(OC)c(OC)c(OC)c2)c2ccnc(N3CCN(C)CC3)c2c(=O)n1Cc1ccnc(C)c1`, for which the figures for the half-inhibitory concentration (IC50) (at Phosphodiesterase 1; at Phosphodiesterase 6; in experiment [1]) were above 100000 nM, 1400 nM and 94 nM, respectively.
Turning to `COC(=O)c1c(-c2cc(OC)c(OC)c(OC)c2)c2ccnc(OCCc3ccccn3)c2c(=O)n1Cc1ccnc(C)c1.Cl`, the half-maximal inhibitory concentration (IC50) was 20000 nM at Phosphodiesterase 1; 72 nM on Phosphodiesterase 6; 0.52 nM in experiment [1]; 50000 nM on Phosphodiesterase 4; above 100000 nM against Phosphodiesterase 3; above 100000 nM in experiment [2]. This compound yielded a concentration for an effect of 30% (EC30) in the experiment filed under Oryctolagus cuniculus of 22 nM.
In the case of `COC(=O)c1c(-c2cc(OC)c(OC)c(OC)c2)c2ccc(OCc3ccccn3)cc2c(=O)n1-c1ccc(N)cc1.O=S(=O)(O)O`, the figures for the half-maximal inhibitory concentration (IC50) (against Phosphodiesterase 1; on Phosphodiesterase 6; in experiment [2]) were 3000 nM, 28 nM and 9700 nM, respectively. The compound further registered a 30% effect concentration (EC30) in the experiment filed under Oryctolagus cuniculus of 7.9 nM.
For the compound `COC(=O)c1c(-c2cc(OC)c(OC)c(OC)c2)c2ccnc(NCCO)c2c(=O)n1Cc1ccnc(C)c1.Cl`, the IC50 against Phosphodiesterase 1 amounted to 19000 nM; against Phosphodiesterase 6, 280 nM; in experiment [1] it was 2.6 nM; at Phosphodiesterase 4 it was 450 nM; against Phosphodiesterase 3, 5300 nM; in experiment [2] it was 78000 nM. In the experiment listed under Oryctolagus cuniculus, this compound had an EC30 of 14 nM.
Turning to `COC(=O)c1c(-c2cc(OC)c(OC)c(OC)c2)c2ccnc(OCc3ccccn3)c2c(=O)n1Cc1ccnc(C)c1`, the IC50 was 25000 nM against Phosphodiesterase 1, 4.4 nM against Phosphodiesterase 6 and 0.31 nM in experiment [1].
For `COC(=O)c1c(-c2cc(OC)c(OC)c(OC)c2)c2ccc(NCc3ccccn3)nc2c(=O)n1Cc1ccnc(C)c1.Cl`, in that order: 41000 nM, 22 nM and 1.8 nM.
In experiment [2], `CCCc1nn(C)c2c(=O)[nH]c(-c3cc(S(=O)(=O)N4CCN(C)CC4)ccc3OCC)nc12` came in with a 50% inhibitory concentration (IC50) of 43000 nM.
Turning to `COC(=O)c1c(-c2cc(OC)c(OC)c(OC)c2)c2ccc(OCc3ccccn3)nc2c(=O)n1-c1ccc(N)cc1.Cl`, the IC50 at Phosphodiesterase 1 amounted to 40000 nM; at Phosphodiesterase 6, 22 nM; in experiment [1], 0.51 nM.
As for `COC(=O)c1c(-c2cc(OC)c(OC)c(OC)c2)c2ccc(OCc3ccccn3)nc2c(=O)n1Cc1ccccn1.Cl`, the half-maximal inhibitory concentration (IC50) is 20000 nM on Phosphodiesterase 1, 230 nM against Phosphodiesterase 6 and 11 nM in experiment [1].
As to `COC(=O)c1c(-c2cc(OC)c(OC)c(OC)c2)c2ccc(OCCc3ccccn3)nc2c(=O)n1Cc1ccnc(C)c1`, the IC50 in experiment [1] is 1.2 nM.
Take `COC(=O)c1c(-c2cc(OC)c(OC)c(OC)c2)c2ccc(OCc3ccccn3)nc2c(=O)n1Cc1ccnc(C)c1.Cl`: the IC50 was 33000 nM at Phosphodiesterase 1; 8.6 nM against Phosphodiesterase 6; 0.22 nM in experiment [1]; 30000 nM against Phosphodiesterase 4; above 100000 nM on Phosphodiesterase 3; 40000 nM in experiment [2]. This compound also showed a 30% effect concentration (EC30) in the experiment filed under Oryctolagus cuniculus of 53 nM.
As to `COC(=O)c1c(-c2cc(OC)c(OC)c(OC)c2)c2ccc(OCc3ccccn3)nc2c(=O)n1Cc1ccncc1.Cl`, the results for the IC50 (at Phosphodiesterase 1; on Phosphodiesterase 6; in experiment [1]) were 45000 nM, 11 nM and 0.38 nM, respectively.
For `COC(=O)c1c(-c2cc(OC)c(OC)c(OC)c2)c2ccc(OCc3cnccn3)nc2c(=O)n1Cc1ccnc(C)c1.Cl`, in that order: 22000 nM, 7.7 nM and 0.29 nM.

One may read the IC50 as the point on the concentration scale where inhibition reaches its midpoint. Low readings indicate higher potency, high ones lower potency. In general, EC30 refers to the point of the concentration-response curve where the effect stands at 30%. Low values mean an effect from little substance, high ones a need for much substance.
